Data set [1] deals with Plasmodium falciparum. As to the kind of experiment: Antimalarial activity against mefloquine/chloroquine/atovaquone/pyrimethamine-resistant Plasmodium falciparum TM90-C2B infected in human type A-positive erythrocytes after 48 hrs by [3H]-hypoxanthine incorporation assay. In kind it is functional, cell-based. The procedure, abridged: (§1)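 Compound from 10.0 mM DMSO stock, diluted ≥1:400, then 11 concentrations in duplicate. Incubated at 37 °C under 90% N2/5% O2/5% CO2 for 48 h, then 3H-hypoxanthine added for 24 h more. CPM counted; EC50 by nonlinear regression.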

Data set [2] concerns Plasmodium berghei. The data set is described as follows: Antimalarial activity against blood stage form of GFP transfected Plasmodium berghei infected in mouse assessed as mouse survival day at 10 mg/kg, po administered on day 3, 4, 5 post infection by Thompson test. In kind it is functional.
Another data set has as its system J774. The data set is described as follows: Cytotoxicity against mouse J774 cells after 72 hrs by CellTiter-96 aqueous one solution cell proliferation assay. The settings on record: J774, 72 h. In kind it is cell-based. The method in brief:
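Compounds from 10 µg/mL or 20 µM top concentration, 1:2 serial dilutions over 11 concentrations, 72 h at 37 °C, 5% CO2. MTS-type reagent added for 4 h, absorbance read at 490 nm. IC50 by nonlinear regression.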

Data set [3] deals with Plasmodium berghei. The data set is described as follows: Antimalarial activity against blood stage form of GFP transfected Plasmodium berghei infected in mouse assessed as protection against parasitemia at 10 mg/kg, po administered on day 3, 4, 5 post infection measured on day 30 by Thompson test. In kind it is functional, organism-based. The method in brief: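 Modified Thompson model: mice inoculated ip with 2×10^6 P. berghei (GFP)-infected red blood cells, parasitemia near 1% by day 3. […] Animals followed for 30 days; survival to day 30 with parasitemia below 1% counted as cure.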

Data set [4] relates to Plasmodium berghei. The data set is described as follows: Antimalarial activity against liver stage form of luciferase transfected Plasmodium berghei sporozoites infected in mouse assessed as inhibition of parasitemia at 50 mg/kg administered via oral gavage 1 hr post infection measured on day 9 by bioluminescence method relative to control. It is filed as functional.
Data set [5] relates to Plasmodium berghei. As to the kind of experiment: animal or person. The note with it: in Mus musculus, po, read-out: INH.
Data set [6] has as its system Plasmodium falciparum. As to the kind of experiment: Antimalarial activity against pyrimethamine/chloroquine-resistant Plasmodium falciparum W2 infected in human type A-positive erythrocytes after 48 hrs by [3H]-hypoxanthine incorporation assay. In kind it is functional, cell-based. The method in brief:
as §1

The test system of data set [7] is Plasmodium berghei. As to the kind of experiment: Antimalarial activity against Plasmodium berghei infected in human HepG2 cells after 44 hrs by luciferase assay. It is filed as functional, cell-based. The note with it: HepG2, 44 h. The method in brief: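 HepG2 cells, 75000 per well, in DMEM with 10% FBS at 37 °C, 5% CO2. 5000 Pb luciferase sporozoites from dissected mosquito salivary glands added per well for 3 h, then washed three times with PBS. Serially diluted compound added in triplicate, 44 h at 37 °C. Cells lysed, luciferase substrate added, luminescence read.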

In data set [8] the test system is Plasmodium berghei. As to the kind of experiment: Antimalarial activity against liver stage form of luciferase transfected Plasmodium berghei sporozoites infected in mouse assessed as inhibition of parasitemia at 100 mg/kg administered via oral gavage 1 hr post infection measured on day 9 by bioluminescence method relative to control. In kind it is functional.

In data set [9] the test system is Plasmodium berghei. The data set is described as follows: Antimalarial activity against liver stage form of luciferase transfected Plasmodium berghei sporozoites infected in mouse assessed as inhibition of parasitemia at 25 mg/kg administered via oral gavage 1 hr post infection measured on day 9 by bioluminescence method relative to control. It is filed as functional.

Data set [10] has as its system Plasmodium berghei. As to the kind of experiment: Antimalarial activity against liver stage form of luciferase transfected Plasmodium berghei sporozoites infected in mouse assessed as inhibition of parasitemia at 50 mg/kg, sc administered 1 hr post infection measured on day 9 by bioluminescence method relative to control. It is filed as functional.
Data set [11] deals with Plasmodium berghei. As to the kind of experiment: Antimalarial activity against liver stage form of luciferase transfected Plasmodium berghei sporozoites infected in mouse assessed as protection against parasitemia at 25 to 100 mg/kg administered via oral gavage 1 hr post infection measured at 44 hrs by bioluminescence method. It is filed as functional, organism-based. The procedure, abridged:
(§2)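 Mice infected with luciferase-expressing P. berghei sporozoites, five per group. A single dose in PEG 400 was given orally by gavage (25, 50, 100 mg/kg) or subcutaneously (50 mg/kg) 1 h after infection. Infected untreated controls and a primaquine drug control were included. Whole-animal imaging was done 5 min after ip D-luciferin (100 mg/kg) under isoflurane, at 44 h and days 6, 9 and 13. Survival/cure followed to day 30.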

In data set [12] the test system is Plasmodium berghei. The data set is described as follows: Antimalarial activity against liver stage form of luciferase transfected Plasmodium berghei sporozoites infected in mouse assessed as protection against parasitemia at 25 to 100 mg/kg administered via oral gavage 1 hr post infection measured on day 6 to 13 by bioluminescence method. It is filed as functional, organism-based. The method in brief: as §2

The nature of data set [13]: Aqueous solubility of compound at pH 6.5. It is filed as physicochemical.
In data set [14] the test system is Plasmodium berghei. As to the kind of experiment: Antimalarial activity against liver stage form of luciferase transfected Plasmodium berghei sporozoites infected in mouse assessed as protection against parasitemia at 100 mg/kg administered via oral gavage 1 hr post infection measured on day 30 by bioluminescence method. It is filed as functional, organism-based. The method in brief:
as §2

Data set [15] has as its system Plasmodium berghei. As to the kind of experiment: Antimalarial activity against liver stage form of luciferase transfected Plasmodium berghei sporozoites infected in mouse assessed as protection against parasitemia at 50 mg/kg, sc administered 1 hr post infection measured on day 6 to 13 by bioluminescence method. In kind it is functional, organism-based. The method in brief:
as §2

The subject of data set [16] is Plasmodium berghei. The data set is described as follows: Antimalarial activity against liver stage form of luciferase transfected Plasmodium berghei sporozoites infected in mouse assessed as protection against parasitemia at 50 mg/kg, sc administered 1 hr post infection measured at 44 hrs by bioluminescence method. It is filed as functional, organism-based. The procedure, abridged: as §2

For data set [17], the system named is Plasmodium berghei. The data set is described as follows: Antimalarial activity against liver stage form of luciferase transfected Plasmodium berghei sporozoites infected in mouse assessed as protection against parasitemia at 50 mg/kg, sc administered 1 hr post infection measured on day 30 by bioluminescence method. It is filed as functional, organism-based. The procedure, abridged:
as §2

For data set [18], the system named is Plasmodium berghei. The data set is described as follows: Antimalarial activity against liver stage form of luciferase transfected Plasmodium berghei sporozoites infected in mouse assessed as protection against parasitemia at 25 to 50 mg/kg administered via oral gavage 1 hr post infection measured on day 30 by bioluminescence method. In kind it is functional, organism-based. The procedure, abridged: as §2

Data set [19] relates to Plasmodium berghei. As to the kind of experiment: Antimalarial activity against liver stage form of luciferase transfected Plasmodium berghei sporozoites infected in mouse assessed as protection against parasitemia at 100 mg/kg administered via oral gavage 1 hr post infection measured on day 6 to 13 by bioluminescence method. In kind it is functional, organism-based. The method in brief: as §2

In data set [20] the test system is Plasmodium berghei. The data set is described as follows: Antimalarial activity against liver stage form of luciferase transfected Plasmodium berghei sporozoites infected in mouse assessed as protection against parasitemia at 100 mg/kg administered via oral gavage 1 hr post infection measured at 44 hrs by bioluminescence method. In kind it is functional, organism-based. The method in brief: as §2

The structures appear in SMILES notation. Active and inactive are the calls of the source. The rule behind the calls is not given here. Bounds are passed on as bounds.

For orientation: EC50 means the concentration giving half of the maximal effect. Higher therefore signals a less potent agent. As for `Cc1[nH]c2cc(CN3CCN(c4ccc(F)cc4)CC3)ccc2c(=O)c1Br`, the EC50 is 26 nM with Plasmodium falciparum [1] and above 20000 nM with J774. Besides, the Survival entry in the data set with Plasmodium berghei [2] was “<=13 day”. For the same molecule, in the data set on Plasmodium berghei [3], the outcome was inactive.
In the case of `COc1cc(NC(C)CCCN)c2ncccc2c1` (configuration not stated) [PRIMAQUINE], the inhibition in vivo at 50 mg/kg in the data set with Plasmodium berghei [4] was above 99%.
As for `Cc1[nH]c2cc(CN3CCN(c4ccc(F)cc4)CC3)ccc2c(=O)c1Cl`, the EC50 in the data set with Plasmodium falciparum [1] was 52 nM; with J774 it was above 20000 nM; in the data set with Plasmodium falciparum [6], 39 nM. The Survival entry in the data set on Plasmodium berghei [2] is “<=13 day”. Moreover, in the data set with Plasmodium berghei [5], the inhibition in vivo at 10 mg/kg was found to be 11%. In addition, the outcome with Plasmodium berghei [3] was inactive.
Turning to `O=c1c(Br)c[nH]c2cc(CN3CCN(c4ccc(F)cc4)CC3)ccc12`, the EC50 with Plasmodium falciparum [1] was above 2000 nM; in the data set with Plasmodium berghei [7] it was 0.86 nM; with J774 it was above 20000 nM; in the data set on Plasmodium falciparum [6] it was 810 nM. The Survival entry with Plasmodium berghei [2] is on record as “<=13 day”. Further, the inhibition in vivo at 10 mg/kg in the data set with Plasmodium berghei [5] is 33%. Moreover, the outcome in the data set on Plasmodium berghei [3] was inactive.
Turning to `COC(=O)c1c[nH]c2cc(CN3CCN(c4ccc(C(F)(F)F)cc4)CC3)ccc2c1=O`, the EC50 in the data set on Plasmodium falciparum [1] was determined as 120 nM; in the data set with Plasmodium berghei [7], 16 nM; with J774 it was 11000 nM; in the data set with Plasmodium falciparum [6], 0.32 nM. The Survival entry in the data set with Plasmodium berghei [2] was “<=21 day”. Besides, the result in the data set on Plasmodium berghei [3] was inactive.
What is called solubility is the concentration that dissolves in the medium under given conditions. Read a low solubility as little dissolved substance. As to `COC(=O)c1c[nH]c2cc(CN3CCN(c4ccccc4)CC3)ccc2c1=O`, the 50% effective concentration (EC50) in the data set on Plasmodium falciparum [1] stood at 480 nM; in the data set on Plasmodium berghei [7] it was 4.7 nM; in the data set on Plasmodium falciparum [6], 1.3 nM. The inhibition in vivo at 100 mg/kg in the data set on Plasmodium berghei [8] is above 99%. Moreover, the inhibition in vivo at 25 mg/kg in the data set on Plasmodium berghei [9] was 65.3%. The inhibition in vivo at 50 mg/kg in the data set on Plasmodium berghei [10] is above 99%; in the data set with Plasmodium berghei [4], 85.1%. The outcome with Plasmodium berghei [11], with Plasmodium berghei [12], in the data set on Plasmodium berghei [14], with Plasmodium berghei [15] and in the data set with Plasmodium berghei [16] was Active. This molecule also displayed a solubility in [13] of at least 80 µM.
In the case of `COC(=O)c1c[nH]c2cc(CN3CCN(c4ccc(F)cc4)CC3)ccc2c1=O`, the EC50 with Plasmodium falciparum [1] is 130 nM; in the data set on Plasmodium berghei [7] it was 1.1 nM; in the data set with J774, 2000 nM; with Plasmodium falciparum [6], 1.8 nM. Besides, the Survival result in the data set on Plasmodium berghei [2] is recorded as “<=21 day”. Further, the outcome in the data set with Plasmodium berghei [3] was inactive.
For `COC(=O)c1c[nH]c2cc(CN3CCN(c4ccc(F)cc4)CC3)c(C)cc2c1=O`, the EC50 worked out at 350 nM with Plasmodium falciparum [1], 2.6 nM in the data set on Plasmodium berghei [7], 16000 nM in the data set with J774 and 0.84 nM with Plasmodium falciparum [6]. Further, the Survival result in the data set with Plasmodium berghei [2] is given as “<=21 day”.
`COC(=O)c1c[nH]c2cc(CN3CCN(Cc4ccc(OC)cc4)CC3)ccc2c1=O`: the EC50 stood at 800 nM in the data set with Plasmodium falciparum [1], 83 nM in the data set with Plasmodium berghei [7] and 2.5 nM in the data set on Plasmodium falciparum [6]. Also, the inhibition in vivo at 25 mg/kg in the data set with Plasmodium berghei [9] was determined as 49.1%. In addition, in the data set with Plasmodium berghei [17], the result was inactive. Further, the result with Plasmodium berghei [18], in the data set on Plasmodium berghei [19] and in the data set on Plasmodium berghei [20] was Active. For the same molecule, the inhibition in vivo at 50 mg/kg in the data set with Plasmodium berghei [10] was 20.1%.

For the origin of these results see ChEMBL document CHEMBL4052822, “Design and Synthesis of Orally Bioavailable Piperazine Substituted 4(1H)-Quinolones with Potent Antimalarial Activity: Structure-Activity and Structure-Property Relationship Studies” (J Med Chem, 2018).
